This excerpt belongs to a sample that is enriched for hits.
RORa inhibitor = inhibitors of human nuclear receptor RORA; P35398; CHO-K1 Gal4-RORA LBD luciferase reporter, luminescence; inhibition, % at 10 µM; hit rate 0.43% among 65,000; AID 561;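 active means inhibition above the mean of all tested compounds plus 3 SD, cut at about 52% in these data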
Target sequence (P35398 whole entry, looked up, the tested form may be a part): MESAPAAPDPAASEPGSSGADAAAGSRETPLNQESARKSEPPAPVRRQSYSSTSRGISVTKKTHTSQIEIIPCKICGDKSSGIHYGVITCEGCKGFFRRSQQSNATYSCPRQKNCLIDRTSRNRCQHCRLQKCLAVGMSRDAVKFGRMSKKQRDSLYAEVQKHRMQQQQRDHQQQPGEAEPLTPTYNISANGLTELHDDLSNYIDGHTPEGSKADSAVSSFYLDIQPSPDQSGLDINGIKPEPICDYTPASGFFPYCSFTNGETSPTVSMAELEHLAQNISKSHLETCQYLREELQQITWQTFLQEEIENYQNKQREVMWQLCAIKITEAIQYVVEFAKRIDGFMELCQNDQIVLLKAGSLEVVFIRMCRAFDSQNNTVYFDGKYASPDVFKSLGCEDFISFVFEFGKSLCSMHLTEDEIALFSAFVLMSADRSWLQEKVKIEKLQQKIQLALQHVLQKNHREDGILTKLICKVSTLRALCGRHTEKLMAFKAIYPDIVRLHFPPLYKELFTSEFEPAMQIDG
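System: transiently transfected CHO-K1 cells, Gal4-DBD/human RORA-LBD fusion plus 5xGal4-luciferase reporter. Doses: one dose of 10 µM final. Timing: 20 h compound treatment, 37 °C. Measured by: luminescence. Evaluation: % inhibition of basal luciferase versus +RORA/-RORA DMSO controls. Benchmarks: mock-transfected cells as 100%, +RORA DMSO cells as 0%. Replicates: single test per compound.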
Each line names hits and unclear results; the compound was inactive in the other large screens.

O=C(NCCCn1ccnc1)c1cc(-c2cccs2)on1	none
CC1CCCN(c2ncnc3c2cnn3-c2ccccc2)C1 (configuration not stated)	RORa inhibitor 57
Cc1nnc2sc(-c3cc4ccccc4o3)nn12	none
Clc1cccc(-c2nc(-c3ccccn3)no2)c1	RORa inhibitor 62
O=C(OCc1nnc(-c2ccccc2)o1)c1ccc(S(=O)(=O)NCc2ccco2)cc1	none
CCN(CC)c1ccc(-c2nc3cnccc3n2C)cc1	none
COc1ccc(C(=O)Cn2c(N3CCOCC3)nc3ccccc32)cc1OC	none
COc1ccc(OCCCSc2ncccn2)cc1	none
Cc1ccc(S(=O)(=O)NCc2ccncc2)cc1	RORa inhibitor 56
COc1cc2c(cc1OC)C(C)N(C(=O)c1cc3ccccc3o1)CC2 (configuration not stated)	RORa inhibitor 64
CN1CCN(c2ncnc3c2cnn3-c2ccc(Cl)cc2)CC1	none
COc1ccc(Nc2nccc3c2nnn3C)cc1	none
O=S(=O)(c1ccccc1)N1CCN(c2cc(-c3ccccc3)nc3ncnn23)CC1	RORa inhibitor 70
C=CCN(CC(=O)NCc1ccccc1)C(=O)c1csnn1	none
Cc1cccc(NC(=O)c2cc3ccccc3c(=O)o2)n1	none
CN1CCN(C(=O)CN(c2cccc(Cl)c2)S(=O)(=O)c2ccccc2)CC1	none
COc1ccc(-c2nsc3c(N4CCN(S(=O)(=O)c5ccccc5)CC4)ncnc23)cc1	none
Cc1ccc(C(=O)/C=C/Nc2ccccn2)cc1	RORa inhibitor 90
COc1cc(NS(=O)(=O)c2ccc(C)cc2)c2ncccc2c1	RORa inhibitor 85
CCOC(=O)Cc1csc(NC(=O)CCS(=O)(=O)Cc2ccccc2)n1	none
CCOc1ccc(-c2nnc(SCC(=O)N3CCN(c4ccccc4)CC3)o2)cc1	none
Cc1ccc(-c2ccc(=O)n(CC(=O)Nc3cccc(C(=O)N4CCN(C)CC4)c3)n2)cc1	none
O=C(CSc1nc2ccccc2c(=O)n1Cc1ccco1)c1ccc(F)cc1	none
COc1ccc2oc(=O)c(C(=O)N3CCc4ccccc43)cc2c1	none
COc1ccc(-c2nnc(SCc3nnc(-c4ccccc4)o3)n2C)cc1OC	none
CCCc1ccc(-c2ccc(F)c(N)c2)nc1	RORa inhibitor 69
CC(=O)c1cc2c(cc1NC(=O)CN1CCN(c3cccc(C(F)(F)F)c3)CC1)OCO2	none
COc1ccc(Nc2nc(N3CCCC3)c3ccccc3n2)cc1	none
COc1ccccc1C1/C(=C(/O)c2ccc(Cl)cc2)C(=O)C(=O)N1CCN1CCOCC1 (configuration not stated)	none
COC(=O)c1cc2ccsc2n1CC(=O)Nc1cc(Cl)ccc1OC	none
O=C(NCC12CC3CC(CC(C3)C1)C2)c1cc2n(n1)C(C(F)(F)F)CC(c1ccco1)N2 (configuration not stated)	none
CC1(C)N=C(c2ccc(Cl)cc2Cl)C(=O)N1	none
CN=c1scc(C)n1/N=C/c1ccc(O)cc1O	RORa inhibitor 63
CCOCCCNCC(=O)N1CCN(S(=O)(=O)c2ccc(C)cc2)CC1	none
CSC1=C(C#N)C(C)CC(=O)N1 (configuration not stated)	none
CCCCCn1c(CN2CCN(Cc3ccccc3)CC2)nc2c1c(=O)n(C)c(=O)n2C	none
CCOC(=O)c1c(C)nc(-c2ccccc2)nc1N	none
CCn1nnc(-c2ccccc2NC(=O)C(F)(F)F)n1	none
O=C(C1CC(=O)N(c2ccccc2)C1)N1CCN(C2=NS(=O)(=O)c3ccccc32)CC1 (configuration not stated)	none
NC(=O)c1nn(-c2ccccc2)nc1N	none
Cc1ccc(N(CN2C(=O)C3CC=CCC3C2=O)C(=O)c2ccco2)cc1Cl (configuration not stated)	none
Brc1ccc(-c2nc(-c3ccccc3)no2)o1	none
COc1nc(-c2ccccc2)cc(-c2ccc(OC)c(OC)c2)n1	none
O=C(CSCC(=O)NCc1ccco1)NCc1ccco1	none
CCCC(NS(=O)(=O)c1ccc(Br)cc1)C(=O)O (configuration not stated)	none
CC1CCCCC1NS(=O)(=O)c1ccc(S(=O)(=O)NCc2ccncc2)cc1 (configuration not stated)	RORa inhibitor 69
O=C(CSc1nnc(COc2cccc3cccnc23)o1)N1CCc2ccccc21	RORa inhibitor 59
O=C(CSc1nnc(COc2ccc(F)cc2)o1)N1c2ccccc2CCc2ccccc21	none
Cc1sc2nc3n(c(=O)c2c1C)Cc1ccccc1-3	none
Nc1nc(Cl)nc2c1ncn2[C@H]1C[C@H](O)[C@@H](CO)O1	RORa inhibitor 69
COc1ccc(N2CCN(CCCNC(=O)CC3Oc4ccc(C)cc4NC3=O)CC2)cc1 (configuration not stated)	none
NC(=O)CS(=O)(=O)c1nc2ccccc2n1Cc1ccccc1F	none
CC1(C)CC(=O)C=C(Nc2ccc(S(N)(=O)=O)cc2)C1	none
c1ccc(Cc2nc(-c3ccccn3)no2)cc1	none
COc1ccc(C(=O)CN2CCN(c3ccc(F)cc3)CC2)cc1OC	none
Cn1c(=O)c2c(SCc3ccccn3)nc(-c3ccccc3)nc2n(C)c1=O	none
COc1ccc(S(=O)(=O)Nc2nnc(C(C)(C)C)s2)cc1	none
Cc1cc(C)c(C)c(S(=O)(=O)NCc2cccnc2)c1C	none
COc1ccccc1N1CCN(C(=O)c2cccc(N3C(=O)NC4CC3(C)Oc3ccccc34)c2)CC1 (configuration not stated)	none
Cc1cc(NC(=O)c2ccco2)ncc1NC(=O)Cc1ccccc1	none
C(=N\n1cnnc1)/c1ccc(OC2CSC2)cc1	none
COC(=O)c1ccc2ccn(CC(=O)NC(C)C)c2c1	none
CC1(C)CC(=O)c2cnc(NC(=O)c3ccco3)nc2C1	none
CC(=NC1CCCCC1)C1=C(O)c2ccccc2C1=O	none
c1ccc(-n2ncc3c(NCC4CCCO4)ncnc32)cc1 (configuration not stated)	none
COc1ccc(NC(=O)c2cc3ccccc3o2)cc1	none
CC(=O)c1ccc(N2CCN(c3ccc(C(F)(F)F)cn3)CC2)cc1	RORa inhibitor 54
Cc1nc2cc(NC(=O)NCCC3=CCCCC3)ccc2o1	none
O=C(CSc1nnnn1C1CCCCC1)NCc1ccc2c(c1)OCO2	none
O=C(NCCc1ccc(Cl)cc1)C1CCC(=O)N1C1CCCC1 (configuration not stated)	none
CN(C)CCCN1C(=O)C(O)=C(C(=O)c2cccs2)C1c1ccccn1 (configuration not stated)	none
FC(F)(F)c1cc(-c2ccccc2)nc(N2CCCCCC2)n1	none
Cc1cc(-c2ccccc2)nc(N2CCC(C(=O)NC(C)C)CC2)n1	none
CCC(c1nnnn1CCOC)N(Cc1ccc(C)cc1)Cc1cc2cc(OC)ccc2[nH]c1=O (configuration not stated)	none
COc1ccc(-c2nnc(SCC(=O)NC(C)C)n2CC2CCCO2)cc1OC (configuration not stated)	none
CC(=O)N1CCC2(CC1)CC(=O)c1cc(OCC(=O)NCc3ccco3)ccc1O2	none
c1ccn2c(SCc3cn4ccsc4n3)nnc2c1	none
c1ccc(-n2nc3c(ccc4cnnc43)[nH]2)cc1	none
COC(=O)c1c(NC(=O)CC2SCC(C(=O)OC)NC2=O)sc2c1CCCC2 (configuration not stated)	none
c1ccc(-n2ncc3c(N4CCCCC4)ncnc32)cc1	RORa inhibitor 62
COc1ccc(-n2nnc3c(SCC(=O)NCc4ccco4)ncnc32)cc1	none
O=C(Cc1ccccc1)Nc1c(C(=O)N2CCOCC2)cnn1-c1ccccc1	none
c1ccc(-c2nc(N3CCCCCC3)c3ccccc3n2)nc1	RORa inhibitor 79
CC(C)OC(=O)C(NC(=O)c1ccccc1)=C1CCCCC1	none
CC(=O)NS(=O)(=O)c1ccc(NC(=O)CCC2CCCC2)cc1	none
CCOc1ccc(-c2nc(CSCC(=O)NCCN3CCOCC3)c(C)o2)cc1	RORa inhibitor 71
O=C(CC1Oc2ccccc2NC1=O)NCc1ccccc1 (configuration not stated)	none
CCOC(=O)N1CCC(=C2c3ccc(Cl)cc3CCc3cccnc32)CC1	none
